Screening data deposited in PubChem by Broad Institute.
In the library only some 3.5% were active in any assay of this set; here they are far more common.
MITF TRPM1 HTS – activators of MITF-driven TRPM1 promoter reporter, primary screen, cell-based, SK-MEL-5, luciferase, single point. SK-MEL-5 TRPM1-promoter luciferase, 24 h; % of positive control, neutral wells = 0. AID 588334, 2011. 0.75% of 300,000 active. activation, % at 12.5 µM;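 active = mean activation of at least 80% with every replicate also reaching 80%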
Wnt act – Wnt/beta-catenin pathway activators, primary screen, cell-based, plate reader, single point; 1.2% of 300,000 active; activation, % at 9.35 µM; Wnt/beta-catenin reporter cell assay, activator; AID 743398, 2014; in the data active = activation above about 30%, passing the limit was not always enough
esBAF inh – Bmi1 luciferase reporter increase in mESCs, primary screen, esBAF inhibitor project, mouse ES cells, Bmi1 luciferase knock-in, single point | 2% of 350,000 active | reporter increase, % at 12.5 µM | 24 h; 100% = twice the neutral-well signal; in the data active = activation above about 40%;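 also: a rise in the Bmi1 reporter signal indicates esBAF inhibition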
Cneo AK release – Cryptococcus neoformans cell lysis inducers, primary screen, AK release luminescence, single concentration. C. neoformans lysis, adenylate kinase release luminescence, 4 h; normalised: neutral wells 0, clomiphene wells 100. lysis activity, % at 15 µM. 0.2% of 360,000 active. AID 651654, 2012;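 active = mean lysis activity across replicates of at least 80%, whatever share of replicates individually reach that level; inactive = mean lysis activity below 80%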
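Material: C. neoformans cells; Schedule: 4 h static compound exposure, 37 °C, read 1 h post-reagent; Measured by: adenylate kinase release luminescence; Read-out: signal increase indicating cell lysis; Controls: Clomiphene as positive lysis control.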
Env fusion inh – inhibitors of HIV-1 Env-driven cell-cell fusion, primary screen, HeLa-JRFL effector, CEM21 target cells, luciferase; inhibition, % at 12.3 µM; 1.1% of 360,000 active; AID 651610, 2012;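 active = mean replicate inhibition score of at least 50 and every replicate individually at or above 50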
ERAP1 inh – human ERAP1 aminopeptidase inhibitors, primary screen, biochemical, single point, plate reader; Endoplasmic reticulum aminopeptidase 1 (Homo sapiens), Q9NZ08; recombinant ERAP1, Leu-AMC fluorescence, 60 min; inhibition, % at 10.7 µM; 0.15% of 340,000 active; AID 652197, 2013;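 active = mean replicate inhibition of at least 30%, or all replicates individually reaching that 30% level; inactive = mean below 30% and not every replicate reaching it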
Target sequence (Q9NZ08 whole entry, looked up): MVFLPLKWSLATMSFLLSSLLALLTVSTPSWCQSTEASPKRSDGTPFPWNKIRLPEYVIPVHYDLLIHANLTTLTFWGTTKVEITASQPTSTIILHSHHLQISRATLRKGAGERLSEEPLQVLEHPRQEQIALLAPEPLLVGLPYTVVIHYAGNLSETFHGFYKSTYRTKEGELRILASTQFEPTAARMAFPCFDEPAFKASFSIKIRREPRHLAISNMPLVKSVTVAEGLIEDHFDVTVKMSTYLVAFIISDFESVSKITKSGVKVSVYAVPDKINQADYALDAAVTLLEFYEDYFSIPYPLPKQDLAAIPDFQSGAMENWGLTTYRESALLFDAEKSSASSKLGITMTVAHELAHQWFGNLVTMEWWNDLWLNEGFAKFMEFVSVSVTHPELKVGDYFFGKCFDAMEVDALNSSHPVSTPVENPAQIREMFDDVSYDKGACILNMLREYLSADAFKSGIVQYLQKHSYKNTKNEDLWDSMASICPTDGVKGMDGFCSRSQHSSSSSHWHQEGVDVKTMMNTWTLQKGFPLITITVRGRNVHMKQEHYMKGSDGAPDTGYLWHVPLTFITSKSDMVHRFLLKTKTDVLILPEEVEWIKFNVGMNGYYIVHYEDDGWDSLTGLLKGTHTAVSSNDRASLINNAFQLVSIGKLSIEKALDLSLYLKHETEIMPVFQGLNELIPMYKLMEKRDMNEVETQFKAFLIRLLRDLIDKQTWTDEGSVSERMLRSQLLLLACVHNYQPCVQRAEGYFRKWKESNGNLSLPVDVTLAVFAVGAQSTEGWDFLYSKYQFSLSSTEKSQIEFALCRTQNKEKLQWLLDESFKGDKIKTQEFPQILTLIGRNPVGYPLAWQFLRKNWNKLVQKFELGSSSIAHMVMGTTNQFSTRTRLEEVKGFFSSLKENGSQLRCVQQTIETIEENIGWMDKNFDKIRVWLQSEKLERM
Each line names hits and unclear results; the compound was inactive in the other large screens.

CO[C@H]1CN(C)C(=O)c2ccc(NC(=O)C3CC3)cc2OC[C@H](C)N(C(=O)NC(C)C)C[C@H]1C	none (no result: MITF TRPM1 HTS, Wnt act, Env fusion inh)
CN(C)CCCNc1nc2cc(-c3ccsc3)sc2c(=O)n1C	none (no result: MITF TRPM1 HTS)
CN(CC(=O)Nc1ccc(S(N)(=O)=O)cc1)Cc1ccccc1F	none (no result: Cneo AK release)
CCOC(=O)Cn1c(S(=O)(=O)Cc2ccccc2Cl)nc(-c2ccccc2)c1-c1ccccc1	none (no result: Env fusion inh)
CCOC(=O)/C=C(/C)N1N=C(c2ccc(OC)cc2)CC1c1cccc([N+](=O)[O-])c1 (centres undefined)	esBAF inh 55.2 (no result: ERAP1 inh)
COc1ccc(C(=O)Cc2cc(OC)c(OC)cc2[N+](=O)[O-])c(OC)c1	esBAF inh 51.5 (no result: Env fusion inh)
Cc1ccccc1-c1nc(-c2cccnc2)no1	Wnt act 48 (no result: MITF TRPM1 HTS, ERAP1 inh)
Cc1cccc(C(=O)Nc2sc3c(c2C(=O)O)CCC3)c1	esBAF inh inconclusive
O=C(NC(=S)NCC1COc2ccccc2O1)c1ccccc1 (centres undefined)	Cneo AK release 160.6 (no result: Wnt act, Env fusion inh, ERAP1 inh)
CO[C@H]1CN(C)C(=O)c2cc(NC(=O)c3cccc(Oc4ccccc4)c3)ccc2OC[C@H](C)NC[C@@H]1C	none (no result: MITF TRPM1 HTS, Wnt act, Cneo AK release, Env fusion inh, ERAP1 inh)
Cc1cc(=O)oc2cc(OC(=O)c3ccccc3)ccc12	none (no result: Env fusion inh)
CCc1cccc(NC(=O)Cn2cc3c(n2)CCCC3)c1	none (no result: ERAP1 inh)
Cc1nnc(NC(=O)c2cc3ccccc3o2)s1	none
O=C(Nc1cccnc1N1CCOCC1)c1ccco1	Wnt act 41.1 (no result: esBAF inh, ERAP1 inh)
CC(C)NC(=O)Nc1ccc2c(c1)C(=O)N([C@H](C)CO)C[C@H](C)[C@H](CN(C)S(=O)(=O)c1cn(C)cn1)OCCCC[C@H](C)O2	none (no result: MITF TRPM1 HTS, Wnt act)
Cc1ccccc1-c1nc(Cc2ccccc2)no1	MITF TRPM1 HTS 118, esBAF inh 60 (no result: Env fusion inh, ERAP1 inh)
CCSc1ccc(NC(=O)c2cccnc2)cc1	Wnt act 36.7 (no result: MITF TRPM1 HTS, ERAP1 inh)
N#C/C(=C\c1ccc(OCc2ccc(C(=O)O)cc2)cc1)C(=O)NCc1ccccc1	none
CC(C)(C)NC(=O)/C=C/c1ccc(C(F)(F)F)cc1	Wnt act 77 (no result: esBAF inh, Cneo AK release)
CN(C)c1ccc(NC(=O)CSc2nc(N)c(C(=O)Nc3ccc(N(C)C)cc3)s2)cc1	Env fusion inh 41 (no result: esBAF inh)
CCN(CC)C(=O)c1cc(-c2ccc(Br)cc2)on1	MITF TRPM1 HTS inconclusive, esBAF inh 75.1 (no result: Wnt act, ERAP1 inh)
O=C(Nc1ccc(N2CCN(Cc3ccccc3Cl)CC2)cc1)c1cccnc1	none (no result: Wnt act, Env fusion inh, ERAP1 inh)
Oc1ccc(N=Nc2ccccc2)cc1	MITF TRPM1 HTS 91.0, Wnt act 34.4
CO[C@H]1CN(C)C(=O)c2ccc(NC(=O)Nc3cccc(F)c3)cc2OC[C@H](C)N(C(C)=O)C[C@H]1C	none (no result: MITF TRPM1 HTS, Wnt act)
CCCNC(=O)C[C@@H]1CC[C@@H]2[C@H](COC[C@H](O)CN2C(=O)c2ccccn2)O1	none (no result: MITF TRPM1 HTS, Wnt act, Env fusion inh)
CC(C)NC(=O)Nc1ccc2c(c1)C(=O)N([C@@H](C)CO)C[C@@H](C)[C@@H](CN(C)Cc1ccc(C(=O)O)cc1)O2	none (no result: MITF TRPM1 HTS, Wnt act)
COc1ncnc2c1oc1ccccc12	esBAF inh 60.0
C[C@@H]1CN([C@@H](C)CO)C(=O)c2cc(NS(=O)(=O)c3cn(C)cn3)ccc2O[C@H]1CN(C)Cc1ccc(C(=O)O)cc1	none (no result: MITF TRPM1 HTS, Wnt act, Env fusion inh)
Brc1ccc(-c2noc(CCc3ccccc3)n2)o1	esBAF inh 50
CCOc1ccc(-c2cc(C(=O)NCc3cc(OC)cc(OC)c3)[nH]n2)c(C)c1	none (no result: MITF TRPM1 HTS)
COc1ccc2cc(C(=O)NCCc3ccccc3)[nH]c2c1	MITF TRPM1 HTS inconclusive, esBAF inh 42.8
COc1ccc(S(=O)(=O)N(C)C[C@H]2Oc3ccc(NC(=O)CCC(F)(F)F)cc3CC(=O)N([C@@H](C)CO)C[C@H]2C)cc1	none (no result: MITF TRPM1 HTS, Wnt act, Env fusion inh)
O=C1C(N2CCOCC2)=C(n2nnc3ccccc32)C(=O)c2ccccc21	Env fusion inh 80.4 (no result: ERAP1 inh)
O=C(Nc1nnc(-c2ccc(F)cc2)s1)c1ccco1	MITF TRPM1 HTS 106, esBAF inh 46
O=C(Nc1scc(-c2ccccc2)c1C(=O)O)c1ccc(F)cc1	none (no result: MITF TRPM1 HTS)
Cc1ccc(C)c(C(=O)CN2C(=O)c3ccccc3S2(=O)=O)c1	none (no result: Wnt act, Env fusion inh, ERAP1 inh)
